In general, ED50 refers to the midpoint of the dose-response relation. A higher ED50 goes with a need for a large dose. By LD50 is commonly meant the dose expected to kill half of the subjects tested. A low value points to a more toxic substance.

For data set [1], the species on record is Mus musculus. The experiment in a line: Effective dose of compound that evoked CNS toxicity in mice in the form of ataxia. It is filed as functional. An outline of the steps: (§1)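 Mice dosed subcutaneously, groups of 10. Over a 20-min period they were watched for ataxia, convulsions, loss of righting reflex or death, then each was placed in chloroform-vapor-saturated air until respiration ceased. ED50 with 95% Fieller limits for protection against tachycardia, ataxia and convulsions, calculated by Berkson's logit chi-square method.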

Data set [2] is filed under the species Mus musculus. The experiment in a line: Effective dose of compound that evoked CNS toxicity in mice in the form of convulsions. It is filed as functional. The method in brief: as §1
For data set [3], the species on record is Mus musculus. The experiment in a line: Effective dose of compound that protects mice against chloroform induced tachycardia. It is filed as functional. An outline of the steps:
as §1

Data set [4] has as its system Rattus norvegicus. The experiment in a line: Anesthetic activity of compound (0.5%) was evaluated by duration of sciatic nerve block. It is filed as functional. An outline of the steps: (§2)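 Rat sciatic nerve block: 0.2 mL of test solution (concentration as base, with 1:100 000 epinephrine) injected into the mid-thigh around the sciatic nerve trunk, both hind limbs. Five rats per concentration, so up to 10 blocks. Animals examined at frequent intervals for onset of and recovery from motor block. Duration given as mean ± standard deviation.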

For data set [5], the system named is Rattus norvegicus. The experiment in a line: Anesthetic activity of compound (0.25%) was evaluated by duration of sciatic nerve block. It is filed as functional. An outline of the steps:
as §2

The test system of data set [6] is Rattus norvegicus. The experiment in a line: Anesthetic activity of compound (0.125%) was evaluated by duration of sciatic nerve block. It is filed as functional. An outline of the steps:
as §2

The nature of data set [7]: Lethal dose of compound evaluated by administering intraperitoneally to female CRCD mice. The following applies: mouse, in vivo, ip. It is filed as toxicity, organism-based. The method in brief: (§3)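 Female CRCD mice (20–25 g), in groups, given compound dissolved in isotonic saline or distilled water, either by tail-vein (iv) or intraperitoneal injection. Doses expressed as base. LD50 and 95% confidence limits calculated by the minimum logit chi-square method.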

Data set [8] relates to Rattus norvegicus. The experiment in a line: Anesthetic activity of compound (1.0%) was evaluated by duration of sciatic nerve block. It is filed as functional. An outline of the steps: as §2
Data set [9] relates to Mus musculus. The experiment in a line: CNS toxicity expressed as percent of convulsions evoked in mice at a dose of 100 mg/kg. It is filed as functional.
Data set [10] deals with Rattus norvegicus. The experiment in a line: Anesthetic activity of compound (2.0%) was evaluated by duration of sciatic nerve block.
Data set [11] has as its system Mus musculus. The experiment in a line: CNS toxicity expressed as percent of ataxia evoked in mice at a dose of 100 mg/kg. It is filed as functional.
Data set [12] has as its system Mus musculus. The experiment in a line: Percent protection against chloroform induced tachycardia in mice at 100 mg/kg. It is filed as functional.
Data set [13] in a line: Lethal dose of compound evaluated by administering intravenously to female CRCD mice. It is filed as toxicity, organism-based. To be noted: mouse, in vivo, iv. The method in brief: as §3
The subject of data set [14] is Mus musculus. The experiment in a line: CNS toxicity expressed as percent of ataxia evoked in mice at a dose of 200 mg/kg; Inactive. It is filed as functional.
Data set [15] relates to Mus musculus. The experiment in a line: Percent protection against chloroform induced tachycardia in mice at 200 mg/kg; Inactive. It is filed as functional.
Data set [16] relates to Mus musculus. The experiment in a line: CNS toxicity expressed as percent of convulsions evoked in mice at a dose of 200 mg/kg; Inactive. It is filed as functional.
Data set [17] concerns Mus musculus. The experiment in a line: Percent protection against chloroform induced tachycardia in mice at 15.8 mg/kg; Inactive. It is filed as functional.
The test system of data set [18] is Mus musculus. The experiment in a line: CNS toxicity expressed as percent of ataxia evoked in mice at a dose of 50.1 mg/kg. It is filed as functional.
Data set [19] has as its system Mus musculus. The experiment in a line: CNS toxicity expressed as percent of ataxia evoked in mice at a dose of 10 mg/kg. It is filed as functional.
The subject of data set [20] is Rattus norvegicus. The experiment in a line: Anesthetic activity of compound (0.25%) was evaluated by duration of sciatic nerve block; NB= no blocks (0/10). It is filed as functional, organism-based. An outline of the steps: as §2
Data set [21] deals with Rattus norvegicus. The experiment in a line: Anesthetic activity of compound (0.125%) was evaluated by duration of sciatic nerve block; NB= no blocks (0/10). It is filed as functional, organism-based. An outline of the steps:
as §2

The test system of data set [22] is Mus musculus. The experiment in a line: Percent protection against chloroform induced tachycardia in mice at 398 mg/kg. It is filed as functional.
The test system of data set [23] is Mus musculus. The experiment in a line: Percent death against chloroform induced tachycardia in mice at 631 mg/kg. It is filed as functional. The method in brief: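 Mice in groups of 10, dosed subcutaneously, then watched for 20 min for ataxia, convulsions, loss of righting reflex or death. Survivors were placed individually in chloroform-vapour-saturated air until respiration ceased. Percent of animals dead at the single dose was recorded alongside protection, ataxia and convulsion counts.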

The subject of data set [24] is Mus musculus. The experiment in a line: Percent protection against chloroform induced tachycardia n mice at 631 mg/kg; Inactive. It is filed as functional.
Data set [25] deals with Mus musculus. The experiment in a line: CNS toxicity expressed as percent of ataxia evoked in mice at a dose of 631 mg/kg. It is filed as functional.
Data set [26] has as its system Mus musculus. The experiment in a line: CNS toxicity expressed as percent of convulsions evoked in mice at a dose of 631 mg/kg. It is filed as functional.
Data set [27] deals with Mus musculus. The experiment in a line: CNS toxicity expressed as percent of ataxia evoked in mice at a dose of 79.4 mg/kg. It is filed as functional.
For data set [28], the system named is Mus musculus. The experiment in a line: CNS toxicity expressed as percent of convulsions evoked in mice at a dose of 79.4 mg/kg; Inactive. It is filed as functional.
In data set [29] the test system is Mus musculus. The experiment in a line: Percent protection against chloroform induced tachycardia in mice at 79.4 mg/kg; Inactive. It is filed as functional.

For `Cc1cccc(C)c1NC(=O)C(CN(C)C)N(C)C` (centres undefined), the ED50 in data set [1] came to 16 mg/kg; in [2] it was 23 mg/kg; in [3] it was 17 mg/kg.
`CCOc1ccccc1NC(=O)C(CN(CC)CC)N(CC)CC` (centres undefined): the Duration in data set [4] was found to be 176 min; in data set [5], 138 min; in data set [6], 140 min. For the same molecule, the LD50 in data set [7] amounted to 81 mg/kg.
Turning to `CCCN(CC)CC(C(=O)Nc1ccc(OC)cc1C)N(CC)CCC` (centres undefined), the values for the Duration in data set [4], in data set [5] and in data set [6] were 227 min, 107 min and 96 min, respectively. Moreover, the LD50 in data set [7] came to 66 mg/kg.
For `CCN(CC)CCC(=O)Nc1c(C)cccc1C`, the values for the ED50 in [1] and in data set [3] were 52 mg/kg and 69 mg/kg, respectively. For the same molecule, the Duration in data set [4] is given as 146 min; in data set [5], 110 min; in data set [8], 184 min.
In turn, `CCN(CC)CC(C(=O)Nc1cccc(OC)c1)N(CC)CC` (centres undefined) returned a Convulsions in [9] of 0%. Further, the Duration was found to be 265 min in [10]; 100 min in data set [4]; 87 min in data set [5]; 77 min in data set [6]; 145 min in [8]. Further, the Ataxia in data set [11] was determined as 0%. The Protection in data set [12] is reported as 60%. In addition, the LD50 in [13] came out at 20 mg/kg.
On to `CCN(CC)CC(C(=O)Nc1cc(C)ccc1OC)N(CC)CC` (centres undefined), for which the ED50 in [1] worked out at 96 mg/kg; in data set [2], 137 mg/kg; in data set [3], 106 mg/kg. Moreover, the Duration turned out to be 166 min in data set [4], 125 min in data set [5], 94 min in data set [6] and 273 min in data set [8]. This molecule gave an LD50 in data set [7] of 81 mg/kg.
Regarding `CCOc1ccccc1NC(=O)C(CN(C)CC)N(C)CC` (centres undefined), the Duration in [4] amounted to 136 min; in data set [5], 105 min; in [6], 78 min; in [8], 189 min. This molecule had a 50% lethal dose (LD50) in data set [7] of 94 mg/kg.
On to `CCN(CC)CC(=O)Nc1c(C)cccc1C` [LIDOCAINE], for which the ED50 turned out to be 42 mg/kg in data set [1] and 61 mg/kg in [3]. Moreover, the Duration in data set [4] is given as 123 min; in data set [5] it was 102 min; in data set [8], 162 min.
Regarding `Cc1cccc(C)c1NC(=O)C(C)N` (centres undefined) [TOCAINIDE], the ED50 in [1] was found to be 146 mg/kg; in data set [3], 250 mg/kg. Besides, the Duration in [4] turned out to be 44 min; in data set [8] it was 79 min. The LD50 in data set [13] worked out at 94 mg/kg.
Molecule `Cc1cccc(C)c1NC(=O)C1CNCCN1` (centres undefined) gave an Ataxia in [14] of 0%. The same molecule came in with a Protection in [15] of 10%. Further, in data set [16], the Convulsions is recorded as 0%.
Consider `C=CCN(C)CC(C(=O)Nc1c(C)cccc1C)N(C)CC=C` (centres undefined), for which the ED50 in data set [1] is 13 mg/kg; in data set [2], 17 mg/kg. In data set [17], this molecule registered a Protection of 30%.
In the case of `CCN(CC)CC(C(=O)Nc1ccc(OC)cc1C)N(CC)CC` (centres undefined), the Duration stood at 184 min in [10]; 157 min in data set [4]; 151 min in data set [5]; 162 min in data set [6]; 150 min in [8]. In data set [7], the LD50 is 102 mg/kg.
As for `Cc1cccc(C)c1NC(=O)C(CN(C)C(C)C)N(C)C(C)C` (centres undefined), the ED50 was 6 mg/kg in [1], 9.3 mg/kg in data set [2] and 6.1 mg/kg in [3].
Taken in the same sequence, the figures for `Cc1cccc(C)c1NC(=O)C(CN1CCCC1)N1CCCC1` (centres undefined) were 12 mg/kg, 12 mg/kg and 14 mg/kg.
For `CCN(CC)CC(C(=O)Nc1ccccc1OC)N(CC)CC` (centres undefined), the Duration in [10] was 184 min; in data set [4], 66 min; in data set [5] it was 91 min; in [8] it was 178 min. For the same molecule, the results for the ED50 in data set [2] and in data set [3] were 65 mg/kg and 81 mg/kg, respectively. Moreover, the Ataxia in data set [18] was found to be 40%. The molecule also showed an LD50 in data set [7] of 70 mg/kg.
Turning to `CCN(C)CC(C(=O)Nc1c(C)cccc1C)N(C)CC` (centres undefined), the ED50 in [2] is 12 mg/kg; in data set [3], 13 mg/kg. In data set [19], the Ataxia was found to be 100%.
As for `CCCN(CC)C(CC)C(=O)Nc1c(C)cccc1C` (centres undefined) [ETIDOCAINE], the Duration in data set [4] amounted to 279 min; in data set [5], 222 min; in data set [6] it was 156 min. The results for the LD50 in [7] and in data set [13] were 56 mg/kg and 7 mg/kg, respectively.
For `CCOc1ccc(NC(=O)C(CN(C)C)N(C)C)cc1OCC` (centres undefined), the Duration in data set [10] is 147 min; in data set [20], “No blocks”; in [21] it was “No blocks”; in data set [4], 83 min; in data set [8], 133 min. Moreover, the ED50 came out at 199 mg/kg in data set [1] and 317 mg/kg in data set [2]. Further, the Protection in [22] came out at 50%.
In [23], `C#CCN(C)CC(C(=O)Nc1c(C)cccc1C)N(C)CC#C` (centres undefined) registered a Death of 40%. In data set [24], this molecule registered a Protection of 0%. Further, in [25], the Ataxia was found to be 40%. In [26], the Convulsions amounted to 40%.
As to `COCCN(C)CC(C(=O)Nc1c(C)cccc1C)N(C)CCOC` (centres undefined), the ED50 in [1] was determined as 4.3 mg/kg; in [2], 5.1 mg/kg; in data set [3], 2.6 mg/kg.
Consider `Cc1cccc(C)c1NC(=O)C(CN1CCOCC1)N1CCOCC1` (centres undefined), for which the Duration in [10] amounted to 193 min; in [4], 102 min; in [5], 72 min; in [6] it was 72 min; in data set [8], 138 min. Also, in [27], the Ataxia turned out to be 100%. This molecule also returned a Convulsions in data set [28] of 0%. The Protection in data set [29] was 10%.
Regarding `CCCN(CC)CC(C(=O)Nc1ccccc1OC)N(CC)CCC` (centres undefined), the Duration in data set [4] is on record as 260 min; in data set [5], 116 min; in data set [6], 80 min. This molecule also returned an LD50 in data set [13] of 11 mg/kg.

The record behind these values is ChEMBL document CHEMBL1121853, “New antiarrhythmic agents. 7. 2,3-Diaminopropionanilides” (J Med Chem, 1981).
